Experimental data from ChEMBL document CHEMBL3046583, “Design, synthesis, and insecticidal activity of novel pyrazole derivatives containing α-hydroxymethyl-N-benzyl carboxamide, α-chloromethyl-N-benzyl carboxamide, and 4,5-dihydrooxazole moieties” (2012).
Calls of active or inactive are those of the source. The rule behind the calls is not given here.

What was measured:
[1] = system: Helicoverpa armigera; assay: Stomach toxicity against third-instars Helicoverpa armigera assessed as larvicidal activity at 110 mg/kg at 25 +/- 1 degC after 3 days; assay type: functional
In short: (§1)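 Diet-incorporation assay on third-instar larvae. Samples dissolved in acetone to the desired final concentrations; 3 mL of test solution mixed evenly into about 27 g of prepared feed, then dispensed into 24-well plates. Run in triplicate at 25 ± 1 °C. Dead/alive scoring 3 days after treatment; mortality corrected by Abbott's formula on a 0–100 scale.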

[2] = system: Helicoverpa armigera; assay: Stomach toxicity against third-instars Helicoverpa armigera assessed as larvicidal activity at 55 mg/kg at 25 +/- 1 degC after 3 days; assay type: functional; in short: as §1
[3] = system: Helicoverpa armigera; assay: Stomach toxicity against third-instars Helicoverpa armigera assessed as larvicidal activity at 22 mg/kg at 25 +/- 1 degC after 3 days; assay type: functional; in short: as §1
[4] = system: Helicoverpa armigera; assay: Stomach toxicity against third-instars Helicoverpa armigera assessed as larvicidal activity at 11 mg/kg at 25 +/- 1 degC after 3 days; assay type: functional; in short: as §1
[5] = system: Helicoverpa armigera; assay: Stomach toxicity against third-instars Helicoverpa armigera assessed as larvicidal activity at 5.5 mg/kg at 25 +/- 1 degC after 3 days; assay type: functional; in short: as §1
[6] = system: Plutella xylostella; assay: Stomach toxicity against Plutella xylostella (diamondback moth) assessed as larvicidal activity at 600 mg/kg by leaf dip method; assay type: functional
[7] = system: Plutella xylostella; assay: Stomach toxicity against Plutella xylostella (diamondback moth) assessed as larvicidal activity at 200 mg/kg by leaf dip method; assay type: functional
[8] = system: Tetranychus cinnabarinus; assay: Acaricidal activity against Tetranychus cinnabarinus (carmine spider mite) eggs at 600 mg/kg by leaf dip method; assay type: functional, Egg
[9] = system: Tetranychus cinnabarinus; assay: Acaricidal activity against Tetranychus cinnabarinus (carmine spider mite) eggs at 200 mg/kg by leaf dip method; assay type: functional, Egg
[10] = system: Tetranychus cinnabarinus; assay: Acaricidal activity against Tetranychus cinnabarinus (carmine spider mite) adults at 600 mg/kg by leaf dip method; assay type: functional
[11] = system: Tetranychus cinnabarinus; assay: Acaricidal activity against Tetranychus cinnabarinus (carmine spider mite) adults at 200 mg/kg by leaf dip method; assay type: functional
[12] = system: Tetranychus cinnabarinus; assay: Acaricidal activity against Tetranychus cinnabarinus (carmine spider mite) larvae at 600 mg/kg by leaf dip method; assay type: functional
[13] = system: Tetranychus cinnabarinus; assay: Acaricidal activity against Tetranychus cinnabarinus (carmine spider mite) larvae at 200 mg/kg by leaf dip method; assay type: functional
[14] = system: Aphis craccivora; assay: Larvicidal activity against Aphis craccivora (cowpea aphid) at 600 mg/kg by leaf dip method; assay type: functional
[15] = system: Aphis craccivora; assay: Larvicidal activity against Aphis craccivora (cowpea aphid) at 200 mg/kg by leaf dip method; assay type: functional
[16] = system: Culex pipiens pallens; assay: Larvicidal activity against Culex pipiens pallens (mosquito) at 5 mg/kg; assay type: functional
[17] = system: Culex pipiens pallens; assay: Larvicidal activity against Culex pipiens pallens (mosquito) at 2 mg/kg; assay type: functional
[18] = system: Culex pipiens pallens; assay: Larvicidal activity against Culex pipiens pallens (mosquito) at 1 mg/kg; assay type: functional
[19] = system: Plutella xylostella; assay: Antifeedant activity against Plutella xylostella (diamondback moth) at 200 to 600 mg/kg by leaf dip method; assay type: functional, organism-based
[20] = system: Helicoverpa armigera; assay: Stomach toxicity against third-instars Helicoverpa armigera assessed as larvicidal activity at 25 +/- 1 degC after 3 days; assay type: functional; in short: as §1
[21] = system: Culex pipiens pallens; assay: Larvicidal activity against Culex pipiens pallens (mosquito) at 0.5 mg/kg; assay type: functional

Compound | Activity [1] | Activity [2] | Activity [3] | Activity [4] | Activity [5] | Activity [6] | Activity [7] | Activity [8] | Activity [9] | Activity [10] | Activity [11] | Activity [12] | Activity [13] | Activity [14] | Activity [15] | Activity [16] | Activity [17] | Activity [18] | Activity [19] | Activity [21] | other results
CCCCCOc1ccc(C2COC(c3c(Cl)c(CC)nn3C)=N2)cc1 (centres undefined) | 100% | 100% | 100% | 80% | 30% | 70% | 30% | 40% | 20% | 20% | 15% | 15% | 0% | 100% | 90% | 100% | 50% | 0% | Active |  | 
CCc1nn(C)c(C(=O)NCc2ccc(Oc3ccc(C)cc3)cc2)c1Cl [TOLFENPYRAD] | 100% | 100% | 100% | 100% | 70% | 100% | 100% |  |  |  |  |  |  |  |  |  |  |  |  |  | LC50 [20]: 2.47 mg/kg
CCc1nn(C)c(C(=O)NC(CO)c2ccc(Oc3ccccc3)cc2)c1Cl (centres undefined) | 100% | 100% | 70% | 40% | 0% | 60% | 20% | 15% | 0% | 0% |  | 30% | 0% | 100% | 50% | 100% | 100% | 40% |  | 0% | 
CCc1nn(C)c(C2=NC(c3ccc(Cl)cc3)CO2)c1Cl (centres undefined) | 100% | 100% | 100% | 90% | 60% | 0% |  | 40% | 0% | 10% | 0% | 20% | 0% | 60% | 35% | 100% | 50% | 0% |  |  | 
CCc1cc(C2=NC(c3ccc(C(C)(C)C)cc3)CO2)n(C)n1 (centres undefined) | 100% | 100% | 40% | 0% |  | 60% | 45% | 100% | 95% | 100% | 95% | 90% | 80% | 98% | 90% | 100% | 60% | 0% | Active |  | 
CCc1nn(C)c(C2=NC(c3ccc(C(C)(C)C)cc3)CO2)c1Cl (centres undefined) | 100% | 100% | 100% | 70% | 40% | 50% | 30% | 20% | 0% | 30% | 10% | 45% | 30% | 90% | 50% | 100% | 100% | 50% |  | 0% | 
CCc1nn(C)c(C(=O)NC(CCl)c2ccc(Cl)cc2)c1Cl (centres undefined) | 100% | 100% | 100% | 70% | 40% | 70% | 60% | 10% | 0% | 0% |  | 0% |  | 80% | 50% | 100% | 100% | 50% | Active | 0% | 
CCCCCOc1ccc(C(CCl)NC(=O)c2c(Cl)c(CC)nn2C)cc1 (centres undefined) | 100% | 100% | 100% | 60% | 10% | 90% | 45% | 40% | 0% | 0% |  | 30% | 0% | 100% | 45% | 100% | 70% | 0% |  |  | 
CCc1cc(C(=O)NC(CCl)c2ccc(C(C)(C)C)cc2)n(C)n1 (centres undefined) | 100% | 100% | 100% | 90% | 60% | 30% | 15% | 80% | 40% | 30% | 0% | 20% | 0% | 80% | 65% | 60% | 0% |  |  |  | LC50 [20]: 3.33 mg/kg
CCc1nn(C)c(C(=O)NC(CCl)c2ccc(C(C)(C)C)cc2)c1Cl (centres undefined) | 100% | 100% | 100% | 20% | 0% | 90% | 30% | 34% | 30% | 0% |  | 30% | 0% | 100% | 100% | 100% | 100% | 40% |  | 0% | 
CCc1nn(C)c(C(=O)NC(CCl)c2ccc(Oc3ccccc3)cc2)c1Cl (centres undefined) | 100% | 100% | 100% | 80% | 40% | 90% | 60% | 20% | 0% | 0% |  | 30% | 20% | 100% | 80% | 100% | 100% | 60% | Active | 0% | 
